Screening data deposited in PubChem BioAssay by several laboratories.
PolyA inh: yeast polyadenylation inhibition. S. cerevisiae SKY197-pL101 polyadenylation reporter, beta-gal luminescence; efflux-impaired pdr1/pdr3 knockout yeast; score 100 = 6 SD above DMSO. activity score, % at 12 µM. hit rate 0.02% among 300,000;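 active = lowest replicate activity score at least 50, where 100 means six control SD above control mean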;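 note: yeast exposed to compound for 9 h at 30 °C; higher score means more reporter readthrough which indicates perturbed polyadenylation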
Arr AP2 block: human beta-arrestin and AP2 interaction inhibition | hit rate 0.31% among 340,000 | inhibition, % at 10 µM | AID 504490 | FITC-arrestin peptide / GST-AP2 beads, flow cytometry; AP2 beta2 appendage carries R879A mutation;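 active = inhibition above a set limit, near 3 SD of compounds lacking own fluorescence, cut at about 54% in these data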;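 note: plate controls were DMSO wells for no effect and 5 µM unlabelled arrestin peptide for full effect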
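Test system: GST-tagged AP2 beta2-adaptin appendage (R879A) on 4 µm glutathione beads; also added: fluorescein-tagged arrestin peptide at 50 nM final; timing: 12 min plus 1 h, RT; signal: flow cytometry, FL1 (488/535 nm); read-out: percent drop in bead-associated FITC signal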
NALP3 yeast inh: blocks the NALP3 inflammasome reconstituted in yeast. hit rate 0.39% among 330,000. AID 2825. inhibition, % at 10 µM. Yeast reconstituted NLRP3/ASC/caspase-1, beta-gal luminescence, 24 h;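 active = inhibition of 50% or more; inactive = inhibition below 50%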;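 note: plate controls were induced DMSO wells for no effect and uninduced yeast grown without galactose for full effect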
DSG3 Ab inh: inhibitors of pemphigus antibody binding to human desmoglein-3; P32926; hit rate 0.48% among 310,000; DSG3-coupled beads, scFv-anti-DSG3-GFP binding, flow cytometry; active compounds read low; binding (percent of control), % at 10 µM;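 active = binding more than 3 SD below its plate's average and above zero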;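 note: hits lower antibody fragment binding to DSG3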
NALP1 inh: NALP1 inhibition | hit rate 0.61% among 280,000 | inhibition, % at 10 µM | AID 2071 | S. cerevisiae NALP1/ASC/caspase-1 growth, X-gal OD620, 72 h; in the data active = inhibition mostly above about 24%, no sharp cut-off; inactive = mostly below about 32%
ALR H2O2 inh: blocks human ALR sulfhydryl oxidase activity; P55789; purified ALR, DTT oxidation, H2O2 HRP-luminol luminescence; inhibition, % (test concentration not listed); hit rate 3.8% among 290,000; AID 485317;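 active = mean replicate inhibition above about 79%, with every replicate also reaching it, limit read from the data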
Target sequence (P55789 whole entry, looked up): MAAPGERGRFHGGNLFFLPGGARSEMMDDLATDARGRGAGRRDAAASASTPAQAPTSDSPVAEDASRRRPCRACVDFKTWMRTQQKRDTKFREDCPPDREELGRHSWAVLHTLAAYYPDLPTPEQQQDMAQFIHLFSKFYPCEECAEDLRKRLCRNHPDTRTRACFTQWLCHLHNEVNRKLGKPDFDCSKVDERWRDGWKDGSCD
NALP3 confirm: NALP3 inhibition confirmation in yeast | inhibition, % at 10 µM | shares compounds with NALP3 yeast inh | yeast expressing human NALP3, luminescence | AID 435006 | hit rate 81% among 1,300; in the data active = inhibition above about 48%
Casp1-ASC yeast: active in yeast caspase-1-ASC counter-screen for NALP3 inhibitors. shares compounds with NALP3 yeast inh. yeast expressing Caspase-1-ASC, luminescence counter screen. inhibition, % at 10 µM. hit rate 66% among 1,000
NALP3 yeast rt: yeast NALP3 inhibition, confirmed on retest; shares compounds with NALP3 yeast inh; yeast expressing human NALP3, luminescence read-out; inhibition, % at 10 µM; hit rate 53% among 1,000
Numbers without * were called inactive. The list is not random: actives were taken first. Their share in the collection is about 4.6%. Cut-off read from the data, not from the text of the source, unless noted: active = inhibition above about 50%; inactive = the rest.

Screening CC(=O)Nc1ccc(S(=O)(=O)N(C)c2ccc(OCCOc3ccccc3F)cc2)cc1 returned Arr AP2 block -18, NALP3 yeast inh 8 and ALR H2O2 inh -5.
COc1cccc(CNC(=O)CCCCCNC(=O)N2CCn3c2nc2ccccc23)c1 was read as PolyA inh 9, Arr AP2 block 1, NALP3 yeast inh 0, DSG3 Ab inh 106, NALP1 inh 6 and ALR H2O2 inh -3.
Screening O=C(Nc1ccc2c(c1)Cc1ccccc1-2)c1ccncc1 returned PolyA inh -5, Arr AP2 block 3, NALP3 yeast inh 53*, DSG3 Ab inh 101, NALP1 inh 49, ALR H2O2 inh -3 and NALP3 confirm -16.
Cn1c(/C=N/Nc2nc3ccccc3[nH]2)nc2ccccc21 was read as PolyA inh -7, Arr AP2 block 3, NALP3 yeast inh 51*, DSG3 Ab inh 102, NALP1 inh -14, ALR H2O2 inh 43, NALP3 confirm 74*, Casp1-ASC yeast 9 and NALP3 yeast rt 22.
Screening CO/N=C/NC(=O)Cc1cn(-c2ncc(C(F)(F)F)cc2Cl)c2ccccc12 returned PolyA inh -25, Arr AP2 block 20, NALP3 yeast inh 56*, DSG3 Ab inh 95, NALP1 inh 14, ALR H2O2 inh -3, NALP3 confirm 64*, Casp1-ASC yeast 38 and NALP3 yeast rt 38.
Screening CC(C)CCNC(=S)Nc1ccc([N+](=O)[O-])cc1 returned PolyA inh -1, Arr AP2 block 4, NALP3 yeast inh 63*, DSG3 Ab inh 96, NALP1 inh 92*, ALR H2O2 inh 3 and NALP3 confirm -7.
COc1cc(/C=C/C(=O)OCC(=O)Nc2cccc(F)c2)ccc1O was read as Arr AP2 block 3, NALP3 yeast inh 22 and DSG3 Ab inh 99.
`Cc1ccc(OC(=O)c2ccc(C)c(C)c2)cn1` gave PolyA inh -17, Arr AP2 block 3, NALP3 yeast inh 54*, DSG3 Ab inh 106, NALP1 inh 5, ALR H2O2 inh -1, NALP3 confirm 54*, Casp1-ASC yeast 75* and NALP3 yeast rt 45.
For CSc1ccc2c(c1)N(CCC1CCCCN1C)c1ccccc1S2 (stereo unspecified) the results were PolyA inh 3, Arr AP2 block -10, NALP3 yeast inh 52*, DSG3 Ab inh 101, NALP1 inh 50*, ALR H2O2 inh 99*, NALP3 confirm 60*, Casp1-ASC yeast 52* and NALP3 yeast rt 33.
`CC(=O)c1ccc(S(=O)(=O)NCc2ccc(C(=O)NCC(c3ccccc3)N(C)C)cc2)cc1` (stereo unspecified) gave PolyA inh -3, Arr AP2 block 28, NALP3 yeast inh 2, DSG3 Ab inh 109, NALP1 inh 10 and ALR H2O2 inh -15.
For NC(=O)C1(Nc2ccc(Cl)cc2)CCCC1 the results were Arr AP2 block 32 and DSG3 Ab inh 94.
For COc1ccc(S(=O)(=O)N2CCC(C(=O)Oc3ccc(C)cc3)CC2)cc1OC the results were PolyA inh -2, Arr AP2 block -8, NALP3 yeast inh 11 and DSG3 Ab inh 101.
Cc1nc(NS(=O)(=O)c2ccccc2)sc1NC(=O)Nc1ccc(Cl)cc1 was read as PolyA inh 18, Arr AP2 block 2, NALP3 yeast inh 4, DSG3 Ab inh 97 and ALR H2O2 inh 74.
`Cc1ccccc1C(=O)Nc1scc(-c2ccc(Br)cc2)c1C(=O)O` gave PolyA inh 39, Arr AP2 block 16, NALP3 yeast inh 68*, DSG3 Ab inh 101, ALR H2O2 inh -1, NALP3 confirm 77*, Casp1-ASC yeast 21 and NALP3 yeast rt 28.
`O=C(Oc1ccccc1)N1CCCC1` gave PolyA inh 1, Arr AP2 block -5, NALP3 yeast inh 13, DSG3 Ab inh 104, NALP1 inh 1 and ALR H2O2 inh -3.
`NC(=S)N/N=C/c1ccccc1OCc1cccc(Cl)c1` gave PolyA inh -23, Arr AP2 block -5, NALP3 yeast inh 56*, DSG3 Ab inh 97, NALP1 inh -4, ALR H2O2 inh -9, NALP3 confirm 67*, Casp1-ASC yeast 58* and NALP3 yeast rt 40.
Cc1ccc(S(=O)(=O)N2CCCCC2)cc1NC(=O)COC(=O)c1cccc(O)c1 was read as DSG3 Ab inh 98.
`CCN1C(=O)[C@@H]2Cc3c([nH]c4ccccc34)C(c3ccc(OC)cc3)N2C1=S` (stereo partly specified) gave PolyA inh -11, Arr AP2 block 7, NALP3 yeast inh 5, DSG3 Ab inh 97, NALP1 inh 2 and ALR H2O2 inh -6.
Screening Cc1cc([N+](=O)[O-])cc(/C=N\NC(=O)C2COc3ccccc3O2)c1O (stereo unspecified) returned PolyA inh 0, Arr AP2 block 0, NALP3 yeast inh 51*, DSG3 Ab inh 102, NALP1 inh -19, NALP3 confirm 70*, Casp1-ASC yeast 78* and NALP3 yeast rt 69*.
For COc1ccc(Nc2nc(NCCO)nc(N3CCCC3)n2)cc1 the results were PolyA inh 8, Arr AP2 block 9, NALP3 yeast inh 20 and DSG3 Ab inh 95.
Screening O=C(NCCCCc1ccccc1)c1cccc(Br)c1 returned PolyA inh 0, Arr AP2 block -1, NALP3 yeast inh 53*, DSG3 Ab inh 109, NALP1 inh 24, ALR H2O2 inh -3, NALP3 confirm 69*, Casp1-ASC yeast 57* and NALP3 yeast rt 40.
O=C(CNC(=O)c1ccccc1F)NCCN1C(=O)S/C(=C\c2ccc3c(c2)OCO3)C1=O was read as Arr AP2 block 6, NALP3 yeast inh 8 and DSG3 Ab inh 95.
O=C(Nc1scc(-c2ccccc2)c1C(=O)O)c1ccc(F)cc1 was read as PolyA inh 10, Arr AP2 block -7, NALP3 yeast inh 61*, DSG3 Ab inh 114, NALP1 inh 6, NALP3 confirm 74*, Casp1-ASC yeast 48 and NALP3 yeast rt 60*.
For O=C1NCC2=C1C(c1ccc(Br)cc1)Nc1ccccc1N2 (stereo unspecified) the results were PolyA inh -5, Arr AP2 block 3, NALP3 yeast inh 52*, DSG3 Ab inh 99, NALP1 inh 5, ALR H2O2 inh 72, NALP3 confirm 63*, Casp1-ASC yeast 41 and NALP3 yeast rt 33.
